Test results from paper PMC3057471 (Biochemistry, 2011).
Where “and” joins values, the source holds several entries; their conditions need not be identical. Identical values can stand only once. Where no end group is shown, it is not given here.

Experiments:
[1] = Ca^2+ association constants of chromophoric chelators; format: binding; settings: 20 °C, 20 mM Tris-HCl pH 6.8, 100 mM NaCl
[2] = molecular target: Lethocerus troponin C, F1 isoform (Lethocerus); test: other fluorescence titration
[3] = molecular target: Lethocerus troponin C, F2 isoform (Lethocerus); test: other fluorescence titration
[4] = molecular target: T1, F2 TnC (Lethocerus indicus, UniProt Q868D3); test: TnH peptide binding to F2 TnC by competition with melittin; settings: 20 °C, 20 mM Tris-HCl pH 6.8, 100 mM NaCl
T1 sequence (Q868D3 1-158): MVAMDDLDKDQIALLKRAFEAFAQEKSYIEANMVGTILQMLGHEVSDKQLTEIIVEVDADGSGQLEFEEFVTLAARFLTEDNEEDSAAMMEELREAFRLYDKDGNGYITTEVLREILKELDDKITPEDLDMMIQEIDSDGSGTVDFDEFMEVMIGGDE
How it was run: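 Recombinant F2 TnC was expressed in E. coli BL21(DE3), purified on Ni-NTA, His-tag cleaved with TEV, then purified by gel filtration. Melittin (0.33 μM) plus F2 TnC (1.4 μM with 1 mM Ca2+) was titrated with synthetic test peptides (TnH fragments). Binding was read by melittin Trp fluorescence (excitation 280 nm, emission 290–400 nm) at 20 °C, pH 6.8 Tris/100 mM NaCl; Mg2+ was 5 mM.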

[5] = molecular target: T2, F1 TnC (Lethocerus indicus, UniProt Q868D4); settings: C lobe of F1 TnC, essentially Ca^2+ independent; cited from earlier work
T2 sequence (Q868D4 1-158): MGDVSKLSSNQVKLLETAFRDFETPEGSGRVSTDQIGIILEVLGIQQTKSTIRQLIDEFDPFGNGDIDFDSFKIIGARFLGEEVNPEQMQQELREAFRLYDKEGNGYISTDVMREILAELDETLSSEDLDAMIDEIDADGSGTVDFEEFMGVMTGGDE

[6] = molecular target: T2, F1 TnC; test: TnH peptide binding to F1 TnC by competition with melittin; settings: 20 °C, 20 mM Tris-HCl pH 6.8, 100 mM NaCl
How it was run: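 Competition assay: mixtures of melittin and F1 TnC were titrated with synthetic test peptides (TnH fragments; >95% HPLC, sequences MALDI-verified). Displacement was followed by melittin Trp fluorescence (excitation 280 nm, emission 290–400 nm). Conditions were 20 °C, 20 mM Tris-HCl pH 6.8, 100 mM NaCl, with 1 mM Ca2+, 5 mM Mg2+, or both.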

[7] = 1 mM Ca^2+ and 5 mM Mg^2+, competition with melittin
[8] = 5 mM Mg^2+, competition with melittin

In the case of `O=C(O)CN(CC(=O)O)c1ccc(Br)cc1OCCOc1cc(Br)ccc1N(CC(=O)O)CC(=O)O` [5,5′-dibromo BAPTA], the “Equilibrium association constant for Ca^2+ (KCa)” value [1] is reported as “(6.3 ± 0.5) × 10^5 M^−1”.
In the case of `O=C(O)CN(CC(=O)O)c1ccccc1OCCOc1cc([N+](=O)[O-])ccc1N(CC(=O)O)CC(=O)O` [5-nitro BAPTA], the “Equilibrium association constant for Ca^2+ (KCa)” value [1] is reported as “(4.1 ± 0.3) × 10^4 M^−1”.
With “Melittin from honey bee venom (from UniProt P01501 44-70) (peptide)” the Kd [2] was 41 nM and 8.3 nM and 32 nM and the Kd [3] was 840 nM and 190 nM and 770 nM.
With “TnH(30−61) peptide of Lethocerus troponin H” the Kd [2] was 1.3 nM and 1.9 nM and 2.2 nM.
In the case of “TnH(126−159) peptide of Lethocerus troponin H”, the Kd [2] is reported as 12200 nM and 3700 nM and 9100 nM.
In the case of “YDLNSQVNDLRGKFVKPTLKKVSKYENKFAKLQKK [TnH(126−159)]”, the Kd [4, 7] is reported as 3500 ± 800 nM, the Kd ([4]; 1 mM Ca^2+, competition with melittin 0.33 μM, F2 TnC 1.4 μM) is reported as 3100 ± 800 nM and the Kd [4, 8] is reported as 13500 ± 3500 nM. For the same compound, the “Equilibrium dissociation constant range for F1 TnC” value [5] was “in the micromolar range”, the Kd ([6]; 1 mM Ca^2+) was 3700 ± 1100 nM and the Kd ([6]; 5 mM Mg^2+) was 9100 ± 3200 nM. For the same compound, the Kd ([6]; metal: none (0.2 mM EGTA)) was 12200 ± 3400 nM.
“YKAKKAKKGFMTPERKKKLRLLLRKKAAEELKK [TnH(30−61)]” gave a Kd ([4]; 1 mM Ca^2+ (holo), competition with melittin 0.33 μM, F2 TnC 1.4 μM) of 7.8 ± 0.15 nM, a Kd [4, 7] of 6.7 ± 0.9 nM and a Kd [4, 8] of 38.5 ± 5.2 nM. The “Equilibrium dissociation constant range for F1 TnC” value [5] was “in the nanomolar range”, the Kd ([6]; 1 mM Ca^2+ and 5 mM Mg^2+) was 1.3 ± 0.4 nM and the Kd ([6]; 1 mM Ca^2+) was 0.9 ± 0.2 nM. The Kd ([6]; 5 mM Mg^2+) was 2.2 ± 0.4 nM and the Kd ([6]; metal: none (0.2 mM EGTA)) was 1.9 ± 0.6 nM.
